What is called IC50 is the concentration that gives 50% inhibition. Lower therefore signals greater potency in that assay. Usually inhibition in vivo stands for how much of the control response was suppressed.

Here are results for 2 compounds from ChEMBL document CHEMBL3425408, “Design, synthesis, in vitro, and in vivo anticancer and antiangiogenic activity of novel 3-arylaminobenzofuran derivatives targeting the colchicine site on tubulin” (J Med Chem, 2015).

One data set relates to A549. Put plainly: Antiproliferative activity against human A549 cells after 72 hrs by (3-(4,5-dimethylthiazol-2-yl)-2,5-diphenyltetrazolium bromide test. Type of data set: functional, cell-based. As to conditions: A549, 72 h.
In the next data set the test system is HT-29. Put plainly: Antiproliferative activity against human HT-29 cells after 72 hrs by (3-(4,5-dimethylthiazol-2-yl)-2,5-diphenyltetrazolium bromide test. Type of data set: functional, cell-based. As to conditions: HT-29, 72 h.
The test system of another data set is PBL. Put plainly: Cytotoxicity against human PHA-stimulated PBL cells after 72 hrs by MTT assay. The format is cell-based. The method in brief: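 PBLs came from healthy donors by Lymphoprep gradient, were washed and left overnight in RPMI-1640 with 10% FBS. Nonadherent cells at 5 × 10^5 cells/mL were stimulated with 2.5 μg/mL PHA and given a range of concentrations for 72 h. […] Mean ± SEM of three experiments.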

For another data set, the target named is Tubulin (Bos taurus, UniProt Q6B856+Q862L2+Q862F3). As to the kind of experiment: Inhibition of bovine brain tubulin assembly after 20 mins incubation by spectrophotometric analysis. In short, it runs like this:
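Bovine brain tubulin (10 μM) was preincubated with varying compound concentrations in glutamate buffer at 30 °C, then chilled to 0 °C. GTP was added to 0.4 mM final and the mixture warmed to 30 °C in cuvettes.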

Data set [1] has as its system HeLa. Put plainly: Induction of cell cycle arrest in human HeLa cells assessed as cell arrest at G2/M phase after 24 hrs by propidium iodide based flow cytometric analysis. The format is functional. In short, it runs like this: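 HeLa or Jurkat cells (5 × 10^5) treated 24 h. Cells fixed in ice-cold 70% ethanol, lysed with RNase A and 0.1% Triton X-100, and stained with propidium iodide. DNA content analyzed by flow cytometry to give cell-cycle phase distribution.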
Background: In flow cytometry, cells or beads pass a laser one at a time.

For data set [2], the system named is HeLa. As to the kind of experiment: Induction of cell cycle arrest in human HeLa cells assessed as decrease in cyclin B expression at 100 to 250 nM after 48 hrs by Western blot analysis. Type of data set: functional, cell-based. The method in brief:
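HeLa cells treated 24 or 48 h. Lysates cleared at 15000g, and 10 μg protein run on 7.5–15% SDS-PAGE and blotted to PVDF. Membranes blocked in 5% BSA and probed for cyclin B, p-cdc2 Tyr15 and cdc25c, then detected with peroxidase secondary and ECL. Blots stripped and reprobed for β-actin as loading control.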
For orientation: Immunoblotting shows a protein as a band on a membrane.

For data set [3], the system named is HeLa. As to the kind of experiment: Induction of apoptosis in human HeLa cells assessed as increase in proportion of cells with depolarized mitochondria at 100 to […] by JC1 staining based flow cytometry. Type of data set: functional, cell-based. In short, it runs like this:
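HeLa cells treated 24 or 48 h, then stained with JC-1. Cells with depolarized mitochondria quantified by flow cytometry. Three independent experiments.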

For data set [4], the system named is HeLa. Put plainly: Induction of apoptosis in human HeLa cells assessed as caspase 3 activation at 100 to […] by Western blot analysis. Type of data set: functional, cell-based. As to conditions: TDE = time-dependent effect. The method in brief:
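HeLa lysates prepared after the indicated times. 10 μg protein separated by SDS-PAGE on PVDF blots. Primary antibodies (2 h, room temperature) against PARP, caspase-3, cleaved caspase-9, Bcl-2 and Mcl-1, then peroxidase secondary with ECL detection. β-Actin reprobe used as loading control.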

In data set [5] the test system is HeLa. Put plainly: Induction of apoptosis in human HeLa cells assessed as caspase 9 activation at 100 to 250 nM by Western blot analysis. As to conditions: TDE = time-dependent effect.
For data set [6], the system named is Mus musculus. As to the kind of experiment: In vivo antitumor activity against mouse BNL 1ME A.7R.1 cells allografted in Balb/c mouse assessed as reduction in tumor growth at 10 mg/kg, ip up to 8 days relative to vehicle treated control. The format is functional, organism-based. Also on record: dose 10 mg/kg. In short, it runs like this:
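Male Balb/c mice (8 weeks old) implanted s.c. in the dorsal region with 10^7 BNL 1ME A.7R.1 cells in PBS. Dosed i.p. daily from the second day at 5 or 10 mg/kg, in vehicle of 0.9% NaCl with 5% PEG 400 and 0.5% Tween 80 (7 μL/g). Tumors measured daily with calipers for 7 days, volume = AB²/2. Five mice per group.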

The subject of data set [7] is Mus musculus. As to the kind of experiment: In vivo antitumor activity against mouse BNL 1ME A.7R.1 cells allografted in Balb/c mouse assessed as reduction in tumor growth at 5 mg/kg, ip up to 8 days relative to vehicle treated control. More on the design: dose 5 mg/kg. The format is functional, organism-based. In short, it runs like this: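 Male Balb/c mice, 8 weeks old, received 10^7 BNL 1ME A.7R.1 cells in 200 μL PBS subcutaneously in the dorsal region. Mice were randomised into groups of 5 and dosed ip daily from day 2. Vehicle was 0.9% NaCl with 5% PEG 400 and 0.5% Tween 80, at 7 μL/g. Tumours were measured daily by caliper for 7 days; V = AB²/2.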

The subject of data set [8] is HUVEC. Put plainly: Antivascular activity in HUVEC assessed as inhibition of endothelial cell migration to tumor site at 25 nM after 6 hrs by wound-healing assay. As to conditions: Homo sapiens. The format is functional, cell-based. In short, it runs like this: (§1)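 Scratch assay: confluent HUVEC monolayer on 0.1% collagen I wounded with a pipette tip and washed with PBS. Cells treated with compound and photographed at set times. Wound width measured in four areas and compared with the initial width to give gap closure. Three independent experiments.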

Data set [9] relates to HUVEC. As to the kind of experiment: Antivascular activity in HUVEC assessed as inhibition of endothelial cell migration to tumor site at 5 nM after 24 hrs by wound-healing assay. Type of data set: functional, cell-based. As to conditions: Homo sapiens. In short, it runs like this:
as §1

The test system of data set [10] is HUVEC. Put plainly: Antivascular activity in HUVEC assessed as distruption of capillary like tube formation at 5 to 25 nM after 1 hr by matrigel assay. The format is functional, cell-based. As to conditions: Homo sapiens. The method in brief:
(§2)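 Tube-disruption assay: HUVECs (passages 1–6) plated on gelled Matrigel and allowed 6 h to form capillary-like networks. Compound then added to the preformed networks for 1 or 3 h. Five fields per well photographed. Area covered, total network length, mesh number and branching points measured as percent change from complete-medium controls. Three independent experiments.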

Data set [11] has as its system HUVEC. As to the kind of experiment: Antivascular activity in HUVEC assessed as distruption of capillary like tube formation at 5 to 25 nM after 3 hrs by matrigel assay. Type of data set: functional, cell-based. As to conditions: Homo sapiens. In short, it runs like this:
as §2

The test system of data set [12] is HUVEC. Put plainly: Cytotoxicity against HUVEC cells at 5 to 25 nM. The format is cell-based. As to conditions: human, 0.025 µM.
The test system of data set [13] is Chorioallantoic membrane. Put plainly: Induction of blood vessel formation in chick embryo chorioallantoic membrane (CAM) at 100 pmol/egg. The format is functional, tissue-based. As to conditions: Gallus gallus.
Data set [14] relates to Chorioallantoic membrane. As to the kind of experiment: Antivascular activity in chick embryo chorioallantoic membrane (CAM) assessed as inhibition of FGF-induced blood vessel formation at 1 pmol/egg by microscopically measured on day 11. As to conditions: Gallus gallus. Type of data set: functional, tissue-based. The method in brief: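 CAM assay: alginate sponges carrying FGF plus compound (0.1–1.0 pmol per pellet) grafted onto the CAM of fertilized chicken eggs on day 11 of development. Blood vessels converging toward the implant counted under a stereomicroscope at 5× after 72 h (day 14). At least six eggs per group.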

Data set [15] in a line: Antivascular activity in mouse B16-BL6 cells allografted in C57/BL6 mouse assessed as reduction blood vessel formation in tumor measured at 30 mg/kg, ip after 24 hrs. The format is functional. As to conditions: route intraperitoneal. In short, it runs like this:
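C57BL/6 mice (6 weeks old) given 10^5 BL6-B16 melanoma cells s.c. in the dorsolateral flank in PBS. At 300 mm3 tumor volume, single i.p. dose of 30 mg/kg in DMSO. Tumors harvested 24 h later, frozen in OCT and cut into 4–5 μm sections. CD31-positive vessels counted in 5 fields per section (40× objective). Five mice per group.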

Structures are written as SMILES. The source made the active and inactive calls. The rule behind the calls is not given here. Bounds are passed on as bounds.

In the case of `CCOC(=O)c1oc2cc(OC)ccc2c1Nc1cc(OC)c(OC)c(OC)c1`, the IC50 worked out at 36 nM with A549, 17 nM in the data set with HT-29, 6300 nM in the data set with PBL and 1500 nM against Tubulin. Moreover, the Activity entry in the data set on HeLa [1] is “Dose-dependent effect”; with HeLa [3] it was “Dose-dependent effect”; with HeLa [4], “tde”; in the data set on HeLa [5], “tde”. For the same compound, the outcome in the data set with HeLa [2] was Active.

Take `COC(=O)c1oc2cc(OC)ccc2c1Nc1cc(OC)c(OC)c(OC)c1`: the IC50 in the data set with A549 is 9 nM; with HT-29, 3 nM; in the data set with PBL, over 10000 nM; on Tubulin, 1100 nM. Also, the Activity entry in the data set on HeLa [1] is “Dose-dependent effect”; in the data set with HeLa [3] it was “Dose-dependent effect”; with HeLa [4], “tde”; in the data set on HUVEC [12], “Non-toxic”; with HeLa [5], “tde”. Further, the outcome in the data set with HeLa [2], in the data set with Mus musculus [6], in the data set on HUVEC [8], in the data set with HUVEC [9], in the data set on HUVEC [10] and in the data set with HUVEC [11] was Active. Further, the result with Mus musculus [7] and in the data set on Chorioallantoic membrane [13] was inactive. Further, in the data set with Chorioallantoic membrane [14], the inhibition entry was “Active”. Moreover, the inhibition in vivo at 30 mg/kg in [15] is 20%.
